Assay results published in ChEMBL document CHEMBL1155156, “In vitro interactions between apricitabine and other deoxycytidine analogues” (Antimicrob Agents Chemother, 2007).

What was measured:
[1] = tested on: Human immunodeficiency virus; assay: Antiviral activity against HIV in T cells assessed as inhibition of viral replication; assay type: functional, organism-based; settings: Human immunodeficiency virus 1, T-cell
PBMC [2] = assay: Drug level in human resting PBMC assessed as apricitabine monophosphate level at 2.6 uM after 24 hrs; assay type: ADME, cell-based
Method in brief: (§1)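 Unstimulated PBMC from a single healthy donor, cultured in RPMI 1640 + 10% heat-inactivated FBS, seeded at 1.0 × 10⁶ cells/ml and incubated 24 h with 2.6 μM ³H-labelled nucleoside alone. Cold PBS washes, 60% methanol extraction at −20°C overnight, C18 reverse-phase HPLC (7.5 mM sodium dihydrogen phosphate, pH 6.8) with online radiodetection. Intracellular parent, MP, DP, TP reported as μM (1 pmol/10⁶ cells ≈ 1 μM).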

[3] = tested on: Human immunodeficiency virus; assay: Antiviral activity against HIV in PBMCs assessed as inhibition of viral replication; assay type: functional, organism-based; settings: Human immunodeficiency virus 1
PBMC [4] = assay: Drug level in human resting PBMC assessed as apricitabine diphosphate level at 2.6 uM after 24 hrs; assay type: ADME, cell-based; method in brief: as §1
PBMC [5] = assay: Drug level in human phytohemagglutininin-activated PBMC assessed as apricitabine triphosphate level at 2.6 uM after 24 hrs; assay type: ADME, cell-based
Method in brief: (§2)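 Single healthy donor PBMC from Ficoll-type separation with hypotonic erythrocyte lysis, cultured in RPMI 1640 + 10% heat-inactivated FBS and stimulated 72 h with PHA-M 5 μg/ml plus IL-2 10 U/ml. Seeded at 0.75 × 10⁶ cells/ml and exposed 24 h to 2.6 μM ³H-labelled nucleoside alone. Cells washed cold, extracted in 60% methanol, analysed by C18 reverse-phase HPLC (7.5 mM NaH2PO4, pH 6.8) with online radioactivity detection. Parent and MP/DP/TP expressed as μM (1 pmol/10⁶ cells ≈ 1 μM).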

PBMC [6] = assay: Drug level in human resting PBMC at 2.6 uM after 24 hrs; assay type: ADME, cell-based; method in brief: as §1
PBMC [7] = assay: Drug level in human resting PBMC assessed as apricitabine triphosphate level at 2.6 uM after 24 hrs; assay type: ADME, cell-based; method in brief: as §1
PBMC [8] = assay: Drug level in human phytohemagglutininin-activated PBMC assessed as apricitabine monophosphate level at 2.6 uM after 24 hrs; assay type: ADME, cell-based; method in brief: as §2
PBMC [9] = assay: Drug level in human phytohemagglutininin-activated PBMC assessed as apricitabine diphosphate level at 2.6 uM after 24 hrs; assay type: ADME, cell-based; method in brief: as §2
PBMC [10] = assay: Drug level in human phytohemagglutininin-activated PBMC at 2.6 uM after 24 hrs; assay type: ADME, cell-based; method in brief: as §2
[11] = tested on: Human immunodeficiency virus 1; assay: Antiviral activity against HIV1 with reverse transcriptase M184V mutation in human phytohemagglutininin-activated PBMC assessed as inhibition of viral replication; assay type: functional, organism-based
Method in brief: (§3)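 PBMC from one healthy donor, stimulated 3 days with PHA (5 μg/ml) plus IL-2 (10 U/ml), infected with HIV-1 M184V at MOI 0.02 for 3 h at 37°C, washed, 2 × 10⁵ cells/well into drug-containing medium. Half the medium renewed with drug at day 4. Day 7 supernatant RT activity measured on poly(rA)(dT) with [³H]dTTP. Triplicates.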

PBMC [12] = assay: Drug level in human resting PBMC assessed as Lamivudine triphosphate level at 2.6 uM after 24 hrs; assay type: ADME, cell-based; method in brief: as §1
[13] = tested on: Human immunodeficiency virus 1; assay: Antiviral activity against HIV1 with reverse transcriptase M184V mutation in human phytohemagglutininin-activated PBMC assessed as inhibition of viral replication at 60 uM; assay type: functional; method in brief: as §3
PBMC [14] = assay: Drug level in human phytohemagglutininin-activated PBMC assessed as Lamivudine monophosphate level at 2.6 uM after 24 hrs; assay type: ADME, cell-based; method in brief: as §2
PBMC [15] = assay: Drug level in human resting PBMC assessed as Lamivudine monophosphate level at 2.6 uM after 24 hrs; assay type: ADME, cell-based; method in brief: as §1
PBMC [16] = assay: Drug level in human resting PBMC assessed as Lamivudine diphosphate level at 2.6 uM after 24 hrs; assay type: ADME, cell-based; method in brief: as §1
PBMC [17] = assay: Drug level in human phytohemagglutininin-activated PBMC assessed as Lamivudine diphosphate level at 2.6 uM after 24 hrs; assay type: ADME, cell-based; method in brief: as §2
PBMC [18] = assay: Drug level in human phytohemagglutininin-activated PBMC assessed as Lamivudine triphosphate level at 2.6 uM after 24 hrs; assay type: ADME, cell-based; method in brief: as §2
[19] = tested on: Human immunodeficiency virus 1; assay: Antiviral activity against HIV1 with reverse transcriptase M184V mutation in human phytohemagglutininin-activated PBMC assessed as inhibition of viral replication at 200 uM; assay type: functional; method in brief: as §3

| Structure (SMILES) | EC50 [1] [nM] | Drug uptake (PBMC [2]) [µM] | EC50 [3] [nM] | Drug uptake (PBMC [4]) [µM] | Drug uptake (PBMC [5]) [µM] | Drug uptake (PBMC [6]) [µM] | Drug uptake (PBMC [7]) [µM] | Drug uptake (PBMC [8]) [µM] | Drug uptake (PBMC [9]) [µM] | Drug uptake (PBMC [10]) [µM] | EC50 [11] [nM] | EC90 [11] [nM] | Drug uptake (PBMC [12]) [µM] | inhibition at 60 µM [13] [%] | Drug uptake (PBMC [14]) [µM] | Drug uptake (PBMC [15]) [µM] | Drug uptake (PBMC [16]) [µM] | Drug uptake (PBMC [17]) [µM] | Drug uptake (PBMC [18]) [µM] | inhibition at 200 µM [19] [%] |
| --- | --- | --- | --- | --- | --- | --- | --- | --- | --- | --- | --- | --- | --- | --- | --- | --- | --- | --- | --- | --- |
| Nc1ccn([C@H]2CO[C@@H](CO)S2)c(=O)n1 [APRICITABINE] | 1000 | 0.11 | 100 | 0.58 | 0.54 | 0.39 | 0.33 | 0.23 | 0.69 | 1.19 | 1900 | 11900 | – | – | – | – | – | – | – | – |
| Nc1ccn([C@@H]2CS[C@H](CO)O2)c(=O)n1 [LAMIVUDINE] | – | – | – | – | – | 0.1 | – | – | – | 0.18 | 68000 | – | 0.73 | 45 | 0.52 | 0.12 | 1.01 | 1.66 | 0.66 | 45 |
